Measured values reported in ChEMBL document CHEMBL5046221, “Identification of Pyrimidine-Based Lead Compounds for Understudied Kinases Implicated in Driving Neurodegeneration” (J Med Chem, 2022).
Active and inactive are the calls of the source. The calls are words filed in the database; no cut-off is given here.

What was measured:
[1] = target: T1, MAP/microtubule affinity-regulating kinase 3 (Homo sapiens, UniProt P27448); experiment: Displacement of tracer K9 from NLuc fused MARK3 (unknown origin) expressed in HEK293 cells by NanoBRET assay; type: cell-based
Target sequence in this assay (P27448 whole entry, the tested form may be a part): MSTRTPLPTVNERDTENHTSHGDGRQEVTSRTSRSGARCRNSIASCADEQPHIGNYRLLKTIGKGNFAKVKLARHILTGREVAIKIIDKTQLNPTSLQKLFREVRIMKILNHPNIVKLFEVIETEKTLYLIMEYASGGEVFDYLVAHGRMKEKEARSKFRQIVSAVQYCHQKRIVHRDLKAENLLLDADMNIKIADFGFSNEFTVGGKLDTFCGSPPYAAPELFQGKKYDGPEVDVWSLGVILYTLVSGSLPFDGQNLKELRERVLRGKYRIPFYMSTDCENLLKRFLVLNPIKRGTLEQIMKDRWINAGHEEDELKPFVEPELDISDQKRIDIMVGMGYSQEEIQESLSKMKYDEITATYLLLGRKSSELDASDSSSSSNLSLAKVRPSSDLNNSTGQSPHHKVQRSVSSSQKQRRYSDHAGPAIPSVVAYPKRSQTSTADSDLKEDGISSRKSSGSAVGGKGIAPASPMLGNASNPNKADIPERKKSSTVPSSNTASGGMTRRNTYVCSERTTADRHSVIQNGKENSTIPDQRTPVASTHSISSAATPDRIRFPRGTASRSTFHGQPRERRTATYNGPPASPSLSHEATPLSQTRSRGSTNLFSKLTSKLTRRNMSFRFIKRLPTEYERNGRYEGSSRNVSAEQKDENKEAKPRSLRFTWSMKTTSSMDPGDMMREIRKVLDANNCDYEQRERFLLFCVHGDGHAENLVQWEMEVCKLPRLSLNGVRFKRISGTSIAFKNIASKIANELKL

[2] = target: Serine/threonine-protein kinase MARK1 (Homo sapiens) (UniProt Q9P0L2); experiment: Inhibition of recombinant human MARK1 (2 to end residues) using KKKVSRSGLYRSPSMPENLNRPR as substrate incubated for 40 mins in presence of [gamma-33ATP] by scintillation counting based radiometry assay
Summary of the method: (§1)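 Eurofins radiometric enzymatic assay with ATP at Km for each kinase. IC50 was derived from a 9-point dose–response curve run in duplicate.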

[3] = target: Mitogen-activated protein kinase kinase kinase 9 (Homo sapiens) (UniProt P80192); experiment: Inhibition of recombinant human MLK1 (134 to 414 residues) using casein as substrate incubated for 40 mins in presence of [gamma-33ATP by scintillation counting based radiometry assay; summary of the method: as §1
[4] = target: T2, Serine/threonine-protein kinase 17A (Homo sapiens, UniProt Q9UEE5); experiment: Displacement of tracer K9 from NLuc fused DRAK1 (unknown origin) expressed in HEK293 cells by NanoBRET assay; type: cell-based
T2 sequence (Q9UEE5 whole entry): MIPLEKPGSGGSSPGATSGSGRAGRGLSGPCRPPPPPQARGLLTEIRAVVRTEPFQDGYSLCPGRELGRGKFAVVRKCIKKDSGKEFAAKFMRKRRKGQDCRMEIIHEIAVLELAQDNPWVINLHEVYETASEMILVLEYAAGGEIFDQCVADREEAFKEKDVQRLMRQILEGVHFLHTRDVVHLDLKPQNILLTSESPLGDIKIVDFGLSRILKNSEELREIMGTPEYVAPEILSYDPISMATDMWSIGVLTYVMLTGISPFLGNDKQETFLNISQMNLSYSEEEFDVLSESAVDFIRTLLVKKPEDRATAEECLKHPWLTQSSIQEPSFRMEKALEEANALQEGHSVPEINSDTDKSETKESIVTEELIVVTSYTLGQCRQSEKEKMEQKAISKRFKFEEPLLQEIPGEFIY

[5] = target: T1, MAP/microtubule affinity-regulating kinase 3; experiment: Inhibition of recombinant full length human MARK3 using KKKVSRSGLYRSP as substrate incubated for 40 mins in presence of [gamma-33ATP] by scintillation counting based radiometry assay; summary of the method: as §1
Target sequence in this assay (P27448 whole entry, looked up, the tested form may be a part): as the sequence (P27448 whole entry, the tested form may be a part) above

[6] = target: NUAK family SNF1-like kinase 1 (Homo sapiens) (UniProt O60285); experiment: Inhibition of recombinant human ARK5 (2 to end residues) using KKKVSRSGLYRSPSMPENLNRPR as substrate incubated for 40 mins in presence of [gamma-33ATP] by scintillation counting based radiometry assay; summary of the method: as §1
[7] = target: T3, MAP/microtubule affinity-regulating kinase 4 (Homo sapiens) (UniProt Q96L34); experiment: Inhibition of recombinant full length human MARK4 using KKKVSRSGLYRSPSMPENLNRPR as substrate incubated for 40 mins in presence of [gamma-33ATP] by scintillation counting based radiometry assay; summary of the method: as §1
T3 sequence (whole entry): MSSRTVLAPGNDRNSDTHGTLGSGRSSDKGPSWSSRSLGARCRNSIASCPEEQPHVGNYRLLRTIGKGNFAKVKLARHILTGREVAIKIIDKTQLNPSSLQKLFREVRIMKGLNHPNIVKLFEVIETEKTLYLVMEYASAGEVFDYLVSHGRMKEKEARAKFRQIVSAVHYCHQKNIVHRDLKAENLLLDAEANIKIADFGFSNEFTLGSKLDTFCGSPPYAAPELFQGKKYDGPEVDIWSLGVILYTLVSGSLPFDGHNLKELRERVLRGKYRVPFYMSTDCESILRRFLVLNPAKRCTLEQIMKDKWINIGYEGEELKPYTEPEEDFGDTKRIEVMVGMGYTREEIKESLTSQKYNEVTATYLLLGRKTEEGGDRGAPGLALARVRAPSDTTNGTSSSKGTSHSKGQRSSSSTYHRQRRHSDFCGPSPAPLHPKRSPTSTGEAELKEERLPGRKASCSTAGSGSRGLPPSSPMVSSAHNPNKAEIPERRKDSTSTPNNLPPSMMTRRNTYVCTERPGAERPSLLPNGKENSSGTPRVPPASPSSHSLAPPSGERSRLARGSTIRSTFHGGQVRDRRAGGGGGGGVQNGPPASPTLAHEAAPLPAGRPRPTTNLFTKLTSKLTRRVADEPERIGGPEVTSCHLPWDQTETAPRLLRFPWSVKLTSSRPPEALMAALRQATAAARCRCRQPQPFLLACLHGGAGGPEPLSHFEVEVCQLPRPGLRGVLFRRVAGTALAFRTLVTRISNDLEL

[8] = Effective permeability in PBS at 7.4 incubated for 5 hrs by PAMPA analysis; type: ADME; settings: pH 7.4, 5 h
Summary of the method: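 PAMPA: DMSO stocks were diluted in PBS pH 7.4 and placed in the donor compartment, with PBS pH 7.4 in the acceptor, for 5 h. Both compartments were quantified by CLND against a calibration curve, with background nitrogen correction. Effective permeability was calculated from donor and acceptor concentrations using measured rather than assumed solubility.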

[9] = Kinetic solubility of compound in PBS at pH 7.4 incubated for 24 hrs by chemiluminscent nitrogen detection method; type: physicochemical; settings: buffer, pH 7.4, 24 h
Summary of the method: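 Filtrates were quantified by total chemiluminescent nitrogen determination against a calibration curve, with correction for background nitrogen from DMSO and medium.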

[10] = target: T4, Serine/threonine-protein kinase TBK1 (Homo sapiens, UniProt Q9UHD2); experiment: Displacement of tracer K5 from NLuc fused TBK1 (unknown origin) expressed in HEK293 cells by NanoBRET assay; type: cell-based
T4 sequence (Q9UHD2 whole entry): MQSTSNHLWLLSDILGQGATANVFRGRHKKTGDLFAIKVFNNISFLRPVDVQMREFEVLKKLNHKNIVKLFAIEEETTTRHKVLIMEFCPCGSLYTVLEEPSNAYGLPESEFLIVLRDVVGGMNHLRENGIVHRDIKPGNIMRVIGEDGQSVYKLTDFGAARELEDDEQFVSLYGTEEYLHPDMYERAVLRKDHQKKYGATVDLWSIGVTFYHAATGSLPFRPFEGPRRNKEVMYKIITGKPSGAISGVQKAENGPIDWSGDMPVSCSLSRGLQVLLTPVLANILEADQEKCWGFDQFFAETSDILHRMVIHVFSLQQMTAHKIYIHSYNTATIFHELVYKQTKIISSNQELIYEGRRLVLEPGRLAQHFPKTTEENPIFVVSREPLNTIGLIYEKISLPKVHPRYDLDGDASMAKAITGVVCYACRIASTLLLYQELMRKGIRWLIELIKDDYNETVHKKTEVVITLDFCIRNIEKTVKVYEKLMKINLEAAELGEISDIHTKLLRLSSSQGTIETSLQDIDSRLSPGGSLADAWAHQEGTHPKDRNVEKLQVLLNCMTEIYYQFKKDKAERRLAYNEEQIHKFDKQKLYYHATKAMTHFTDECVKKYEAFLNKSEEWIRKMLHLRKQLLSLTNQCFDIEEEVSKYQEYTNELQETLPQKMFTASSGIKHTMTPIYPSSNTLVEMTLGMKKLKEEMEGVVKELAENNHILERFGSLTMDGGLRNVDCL
Summary of the method: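 HEK293 cells grown in DMEM with 10% FBS at 37 °C, 5% CO2. NanoBRET assay run in dose–response per manufacturer's protocol with tracer K-5 at 0.5 μM. SEM calculated for assays run more than once.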

[11] = target: T5, MAP/microtubule affinity-regulating kinase 4 (Homo sapiens, UniProt Q96L34); experiment: Displacement of tracer K5 from NLuc fused MARK4 (unknown origin) expressed in HEK293 cells by NanoBRET assay; type: cell-based
T5 sequence (Q96L34 whole entry): T3 sequence (whole entry)

[12] = target: T6, Non-receptor tyrosine-protein kinase TYK2 (Homo sapiens, UniProt P29597); experiment: Inhibition of NanoLuc-fused TYK2 (unknown origin) expressed in HEK293 cells incubated for 2 hrs by NanoBRET assay; type: cell-based
Summary of the method: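 Cellular NanoBRET target-engagement assays were run by Carna Biosciences to the manufacturer's protocol. Dose–response was in singlicate, with compounds tested at concentrations up to 10 μM.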

[13] = target: T7, Macrophage colony-stimulating factor 1 receptor (Homo sapiens, UniProt P07333); experiment: Inhibition of NanoLuc-fused CSF1R (unknown origin) expressed in HEK293 cells incubated for 2 hrs by NanoBRET assay; type: cell-based
[14] = target: Tyrosine-protein kinase JAK2 (Homo sapiens) (UniProt O60674); experiment: Inhibition of recombinant human JAK2 (808 to end residues) using KTFCGTPEYLAPEVRREPRILSEEEQEMFRDFDYIADWC as substrate at 1 uM incubated for 40 mins in presence of [gamma-33P-ATP] by radiometric scintillation assay relative to control
Summary of the method: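 Eurofins radiometric kinase assay with ATP at Km for each kinase. Compound was tested at a single 1 μM concentration in duplicate, and the result is reported as percent of control.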

[15] = target: T7, Macrophage colony-stimulating factor 1 receptor; experiment: Inhibition of recombinant human FMS (538 to end residues) using KKKSPGEYVNIEFG as substrate measured after 40 mins in presence of [gamma33P]ATP by radiometric scintillation counting method
Summary of the method: (§2)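 Eurofins radiometric kinase assay run at ATP equal to Km for each kinase. 9-point dose–response in duplicate gives the IC50.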

[16] = target: T6, Non-receptor tyrosine-protein kinase TYK2; experiment: Inhibition of human TYK2 (875 to end residues) using GGMEDIYFEFMGGKKK as substrate measured after 40 mins in presence of [gamma33P]ATP by radiometric scintillation counting method; summary of the method: as §1
[17] = target: T8, Serine/threonine-protein kinase 17B (Homo sapiens) (UniProt O94768); experiment: Inhibition of recombinant human DRAK2 using KKRPQRRYSNVF as substrate after 120 mins in presence of [gamma-33ATP] by scintillation counting based radiometry assay; summary of the method: as §1
T8 sequence (whole entry): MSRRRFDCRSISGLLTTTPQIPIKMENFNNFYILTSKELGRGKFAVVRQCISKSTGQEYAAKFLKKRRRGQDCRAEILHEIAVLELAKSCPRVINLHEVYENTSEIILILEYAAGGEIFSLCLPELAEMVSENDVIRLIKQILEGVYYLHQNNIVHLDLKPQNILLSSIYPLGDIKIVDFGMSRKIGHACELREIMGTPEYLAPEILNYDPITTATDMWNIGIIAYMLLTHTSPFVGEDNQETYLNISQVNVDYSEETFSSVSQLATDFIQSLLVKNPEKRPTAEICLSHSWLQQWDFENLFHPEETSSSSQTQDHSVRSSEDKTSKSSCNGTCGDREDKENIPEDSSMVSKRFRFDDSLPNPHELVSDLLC

[18] = target: AP2-associated protein kinase 1 (Homo sapiens, UniProt Q2M2I8); experiment: Inhibition of human AAK1 using peptide as substrate incubated for 120 mins in presence of [gamma-33ATP] by scintillation counting based radiometry assay; summary of the method: as §2
[19] = target: T9, Serine/threonine-protein kinase 17A (Homo sapiens) (UniProt Q9UEE5); experiment: Inhibition of recombinant human DRAK1 using KKLNRTLSFAEPG as substrate after 40 mins in presence of [gamma-33ATP] by scintillation counting based radiometry assay; summary of the method: as §2
T9 sequence (whole entry): T2 sequence (Q9UEE5 whole entry)

T6 sequence (P29597 whole entry, the tested form may be a part): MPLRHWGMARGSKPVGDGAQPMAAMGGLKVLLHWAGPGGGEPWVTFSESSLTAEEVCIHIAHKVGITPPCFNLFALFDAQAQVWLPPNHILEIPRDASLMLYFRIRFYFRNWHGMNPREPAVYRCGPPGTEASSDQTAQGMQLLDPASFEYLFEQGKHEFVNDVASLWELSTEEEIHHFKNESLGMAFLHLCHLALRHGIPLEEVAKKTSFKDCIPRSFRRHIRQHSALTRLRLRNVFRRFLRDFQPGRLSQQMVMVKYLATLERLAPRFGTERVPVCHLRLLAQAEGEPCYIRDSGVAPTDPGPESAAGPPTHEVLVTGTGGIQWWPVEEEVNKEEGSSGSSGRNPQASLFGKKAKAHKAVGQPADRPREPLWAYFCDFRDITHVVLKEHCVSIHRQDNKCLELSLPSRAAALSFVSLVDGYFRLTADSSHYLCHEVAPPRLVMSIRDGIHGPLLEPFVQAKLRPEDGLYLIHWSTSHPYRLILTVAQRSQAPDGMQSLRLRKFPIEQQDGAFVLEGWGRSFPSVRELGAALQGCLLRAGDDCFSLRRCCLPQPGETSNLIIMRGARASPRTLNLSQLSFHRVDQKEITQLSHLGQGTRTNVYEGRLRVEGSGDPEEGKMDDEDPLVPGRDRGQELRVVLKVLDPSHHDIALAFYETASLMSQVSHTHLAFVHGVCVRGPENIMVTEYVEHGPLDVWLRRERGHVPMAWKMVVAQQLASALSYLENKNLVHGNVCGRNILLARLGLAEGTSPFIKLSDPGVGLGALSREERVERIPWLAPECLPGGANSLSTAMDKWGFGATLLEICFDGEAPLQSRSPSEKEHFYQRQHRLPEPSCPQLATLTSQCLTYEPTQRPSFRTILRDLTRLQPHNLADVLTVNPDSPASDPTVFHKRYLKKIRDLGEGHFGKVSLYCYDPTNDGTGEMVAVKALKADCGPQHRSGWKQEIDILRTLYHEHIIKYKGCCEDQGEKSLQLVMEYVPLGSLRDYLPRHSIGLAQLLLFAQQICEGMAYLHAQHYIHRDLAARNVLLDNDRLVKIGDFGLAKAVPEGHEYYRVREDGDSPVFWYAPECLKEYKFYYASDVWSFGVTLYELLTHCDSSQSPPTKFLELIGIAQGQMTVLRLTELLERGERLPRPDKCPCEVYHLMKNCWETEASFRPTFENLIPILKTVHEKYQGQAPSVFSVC
Sequence of Serine/threonine-protein kinase MARK1 (Homo sapiens) (Q9P0L2 whole entry, looked up): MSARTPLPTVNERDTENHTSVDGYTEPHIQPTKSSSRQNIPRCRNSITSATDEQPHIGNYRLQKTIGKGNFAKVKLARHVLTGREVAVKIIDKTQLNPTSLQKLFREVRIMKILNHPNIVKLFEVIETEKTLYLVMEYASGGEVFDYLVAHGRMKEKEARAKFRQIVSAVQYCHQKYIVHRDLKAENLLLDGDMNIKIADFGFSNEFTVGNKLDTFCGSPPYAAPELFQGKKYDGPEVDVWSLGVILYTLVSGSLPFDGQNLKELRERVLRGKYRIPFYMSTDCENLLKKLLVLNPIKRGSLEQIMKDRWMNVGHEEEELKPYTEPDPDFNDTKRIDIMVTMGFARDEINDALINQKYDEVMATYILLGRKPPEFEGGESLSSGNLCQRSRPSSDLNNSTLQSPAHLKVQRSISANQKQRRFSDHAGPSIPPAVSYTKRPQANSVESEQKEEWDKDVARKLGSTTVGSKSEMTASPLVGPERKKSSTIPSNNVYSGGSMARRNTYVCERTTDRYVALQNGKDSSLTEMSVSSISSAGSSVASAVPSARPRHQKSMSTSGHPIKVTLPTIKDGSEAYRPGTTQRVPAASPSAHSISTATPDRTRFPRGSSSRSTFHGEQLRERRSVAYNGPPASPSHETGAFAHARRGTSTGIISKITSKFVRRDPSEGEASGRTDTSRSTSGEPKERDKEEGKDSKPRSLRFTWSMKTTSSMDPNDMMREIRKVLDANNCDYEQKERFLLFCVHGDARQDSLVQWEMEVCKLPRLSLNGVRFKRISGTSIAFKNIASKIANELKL
T7 sequence (P07333 whole entry, the tested form may be a part): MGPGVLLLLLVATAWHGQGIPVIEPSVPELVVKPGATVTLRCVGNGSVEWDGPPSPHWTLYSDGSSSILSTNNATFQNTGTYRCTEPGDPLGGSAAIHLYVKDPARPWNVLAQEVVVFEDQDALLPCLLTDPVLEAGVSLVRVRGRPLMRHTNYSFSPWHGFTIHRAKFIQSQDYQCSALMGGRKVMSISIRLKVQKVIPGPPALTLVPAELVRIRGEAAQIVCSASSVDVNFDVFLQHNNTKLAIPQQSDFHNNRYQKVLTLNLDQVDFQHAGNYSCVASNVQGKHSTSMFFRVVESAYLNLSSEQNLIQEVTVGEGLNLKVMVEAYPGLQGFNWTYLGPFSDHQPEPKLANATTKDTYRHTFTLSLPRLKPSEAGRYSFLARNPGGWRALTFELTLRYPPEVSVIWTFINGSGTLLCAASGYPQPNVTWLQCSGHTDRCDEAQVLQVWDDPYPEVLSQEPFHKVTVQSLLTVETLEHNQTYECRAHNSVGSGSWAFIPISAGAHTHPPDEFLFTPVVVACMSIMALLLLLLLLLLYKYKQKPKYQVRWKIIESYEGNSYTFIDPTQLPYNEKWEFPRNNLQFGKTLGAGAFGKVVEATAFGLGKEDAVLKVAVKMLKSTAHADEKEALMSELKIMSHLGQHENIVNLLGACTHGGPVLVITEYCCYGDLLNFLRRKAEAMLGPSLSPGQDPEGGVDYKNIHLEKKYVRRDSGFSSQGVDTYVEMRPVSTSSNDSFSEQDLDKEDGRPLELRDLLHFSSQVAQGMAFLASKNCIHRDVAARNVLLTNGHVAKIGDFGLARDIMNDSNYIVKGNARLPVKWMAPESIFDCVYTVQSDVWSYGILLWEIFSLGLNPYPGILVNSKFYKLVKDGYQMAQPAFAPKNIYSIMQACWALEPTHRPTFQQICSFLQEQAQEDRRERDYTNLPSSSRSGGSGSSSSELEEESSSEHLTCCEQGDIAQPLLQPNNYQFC
Sequence of AP2-associated protein kinase 1 (Q2M2I8 whole entry, looked up): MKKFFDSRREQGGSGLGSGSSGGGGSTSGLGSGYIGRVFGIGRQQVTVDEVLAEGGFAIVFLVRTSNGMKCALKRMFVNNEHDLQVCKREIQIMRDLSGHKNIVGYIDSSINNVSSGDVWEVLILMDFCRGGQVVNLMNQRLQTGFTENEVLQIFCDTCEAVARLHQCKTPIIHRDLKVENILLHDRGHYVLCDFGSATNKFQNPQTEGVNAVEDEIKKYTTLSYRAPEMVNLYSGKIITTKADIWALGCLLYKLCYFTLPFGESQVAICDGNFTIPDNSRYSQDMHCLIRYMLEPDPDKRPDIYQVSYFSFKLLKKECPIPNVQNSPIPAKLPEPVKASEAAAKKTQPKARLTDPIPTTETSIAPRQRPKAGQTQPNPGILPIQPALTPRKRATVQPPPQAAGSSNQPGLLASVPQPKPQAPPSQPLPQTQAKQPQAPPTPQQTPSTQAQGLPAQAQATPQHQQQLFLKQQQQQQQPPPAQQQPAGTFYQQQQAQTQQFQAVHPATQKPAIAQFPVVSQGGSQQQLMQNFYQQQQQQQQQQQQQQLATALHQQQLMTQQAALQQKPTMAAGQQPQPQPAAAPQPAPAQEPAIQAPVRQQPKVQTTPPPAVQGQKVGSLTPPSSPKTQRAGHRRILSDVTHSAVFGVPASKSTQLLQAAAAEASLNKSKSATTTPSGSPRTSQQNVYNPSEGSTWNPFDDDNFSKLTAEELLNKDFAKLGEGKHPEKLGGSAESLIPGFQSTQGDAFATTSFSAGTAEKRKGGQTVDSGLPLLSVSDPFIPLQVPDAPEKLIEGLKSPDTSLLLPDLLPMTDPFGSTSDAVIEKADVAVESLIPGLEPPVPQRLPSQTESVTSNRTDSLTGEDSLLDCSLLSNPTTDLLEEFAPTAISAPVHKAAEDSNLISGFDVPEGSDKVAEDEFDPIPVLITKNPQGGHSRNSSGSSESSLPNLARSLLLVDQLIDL

c1cc(CN2CCOCC2)cc(Nc2ncc(C3CC3)c(NCCc3c[nH]cn3)n2)c1
IC50 [1]: 4.01 µM
inhibition [2]: Active
inhibition [3]: Active
IC50 [4]: 3.62 µM
inhibition [5]: Active
inhibition [6]: Active
inhibition [7]: Active
Peff [8]: 5.61 10^-7 cm/s
Kinetic_solubility [9]: 173.6 µM
IC50 [10]: > 10 µM
IC50 [11]: 0.808 µM

NS(=O)(=O)c1ccc(CNc2ccnc(Nc3cccc(NC(=O)N4CCCC4)c3)n2)cc1
IC50 [12]: > 10 µM
IC50 [1]: > 10 µM
IC50 [13]: > 10 µM
% control [14]: 62%
IC50 [4]: > 10 µM
IC50 [15]: 0.305 µM
IC50 [16]: 0.033 µM
Peff ([8]; BLD = below limit of detection): Bld
Kinetic solubility [9]: 147 µM
IC50 [10]: > 10 µM
IC50 [11]: > 10 µM

Cc1nn(CC(F)(F)F)cc1Nc1ncc(Br)c(NCCCNC(=O)C2CCC2)n1
IC50 [1]: > 10 µM
inhibition [2]: Active
inhibition [17]: Active
IC50 [4]: 0.126 µM
inhibition [18]: Active
inhibition [19]: Active
Peff [8]: 3.73 10^-6 cm/s
Kinetic solubility [9]: 40.3 µM
IC50 [10]: 0.321 µM
IC50 [11]: 3.54 µM
